Data reported in ChEMBL document CHEMBL1152633, “Synthesis and biological evaluation of flavan-3-ol derivatives as positive modulators of GABAA receptors” (Bioorg Med Chem, 2009).

Key:
[1] = molecular target: T1, GABA-A receptor; alpha-1/beta-2/gamma-2 (Homo sapiens) (UniProt P14867+P47870+P18507); assay: Modulatory activity at human GABAA alpha-1-beta-2-gamma-2L receptor expressed in Xenopus laevis oocytes assessed as potentiation of GABA EC5-induced currents at 30 uM by two-electrode voltage clamp assay; type: cell-based; conditions: Oocyte
Method in brief: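 Stage V–VI oocytes were injected with 2–3 ng cRNA (α:β:γ 1:1:2) and kept 3–4 days at 16 °C in ND96 with pyruvate, theophylline and gentamycin. Two-electrode voltage clamp was run in ND96 at pH 7.5 with 3 M KCl electrodes. Test drug was co-applied with GABA EC5, with a 5–10 min washout between applications. Currents were normalised to a reference modulator at the same concentration on the same cell (n ≤ 5).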

[2] = molecular target: T1, GABA-A receptor; alpha-1/beta-2/gamma-2 (Homo sapiens); assay: Modulatory activity at human GABAA alpha-1-beta-2-gamma-2L receptor expressed in Xenopus laevis oocytes assessed as potentiation of GABA EC5-induced currents at 30 uM by two-electrode voltage clamp assay relative to untreated control; type: cell-based; conditions: Oocyte
Method in brief: (§1)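 Oocytes were injected with cRNA (α:β:γ 1:1:2) and incubated 3–4 days at 16 °C in ND96. TEVC was run in ND96 at pH 7.5, co-applying the drug at a range of concentrations with GABA EC5, with a 5–10 min washout between applications. Potentiation = (Idrug − IGABA) × 100/IGABA. Data are mean ± SEM, n ≥ 8, from at least two oocyte batches.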

[3] = molecular target: T2, GABA-A receptor; alpha-1/beta-2/gamma-2 (Homo sapiens, UniProt P14867+P18507+P47870); assay: Modulatory activity at human GABAA alpha-1-beta-2-gamma-2L receptor expressed in Xenopus laevis oocytes assessed as potentiation of GABA EC5-induced currents by two-electrode voltage clamp assay; type: cell-based, Oocyte; method in brief: as §1
T2 sequence (P14867 whole entry): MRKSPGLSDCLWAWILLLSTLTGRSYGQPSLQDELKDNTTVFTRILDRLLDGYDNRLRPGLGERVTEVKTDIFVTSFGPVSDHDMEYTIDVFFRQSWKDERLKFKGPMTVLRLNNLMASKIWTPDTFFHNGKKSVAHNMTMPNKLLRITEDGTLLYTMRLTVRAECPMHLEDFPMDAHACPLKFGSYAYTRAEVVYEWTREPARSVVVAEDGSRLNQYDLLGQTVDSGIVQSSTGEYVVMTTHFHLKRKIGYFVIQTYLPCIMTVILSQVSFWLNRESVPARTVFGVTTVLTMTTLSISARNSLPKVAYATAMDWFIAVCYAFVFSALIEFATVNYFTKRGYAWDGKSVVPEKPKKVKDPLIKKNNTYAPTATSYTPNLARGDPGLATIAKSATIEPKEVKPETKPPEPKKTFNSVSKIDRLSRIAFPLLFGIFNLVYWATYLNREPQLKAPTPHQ
T2 sequence (P47870 whole entry): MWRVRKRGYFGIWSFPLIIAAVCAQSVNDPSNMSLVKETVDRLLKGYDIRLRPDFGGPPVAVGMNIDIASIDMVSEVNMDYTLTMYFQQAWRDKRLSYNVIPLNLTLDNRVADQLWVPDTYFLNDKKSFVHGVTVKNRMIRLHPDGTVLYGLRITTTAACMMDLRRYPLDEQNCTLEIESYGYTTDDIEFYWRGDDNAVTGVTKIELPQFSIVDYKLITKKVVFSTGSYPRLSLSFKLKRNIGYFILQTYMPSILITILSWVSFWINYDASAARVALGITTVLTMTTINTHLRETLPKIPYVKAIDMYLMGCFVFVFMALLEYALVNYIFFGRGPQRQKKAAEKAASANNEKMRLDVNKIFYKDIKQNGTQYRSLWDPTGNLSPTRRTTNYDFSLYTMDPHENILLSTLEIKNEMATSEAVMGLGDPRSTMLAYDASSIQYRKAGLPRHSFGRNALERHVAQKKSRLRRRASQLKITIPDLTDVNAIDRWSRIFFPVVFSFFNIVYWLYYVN
T2 sequence (P18507 whole entry): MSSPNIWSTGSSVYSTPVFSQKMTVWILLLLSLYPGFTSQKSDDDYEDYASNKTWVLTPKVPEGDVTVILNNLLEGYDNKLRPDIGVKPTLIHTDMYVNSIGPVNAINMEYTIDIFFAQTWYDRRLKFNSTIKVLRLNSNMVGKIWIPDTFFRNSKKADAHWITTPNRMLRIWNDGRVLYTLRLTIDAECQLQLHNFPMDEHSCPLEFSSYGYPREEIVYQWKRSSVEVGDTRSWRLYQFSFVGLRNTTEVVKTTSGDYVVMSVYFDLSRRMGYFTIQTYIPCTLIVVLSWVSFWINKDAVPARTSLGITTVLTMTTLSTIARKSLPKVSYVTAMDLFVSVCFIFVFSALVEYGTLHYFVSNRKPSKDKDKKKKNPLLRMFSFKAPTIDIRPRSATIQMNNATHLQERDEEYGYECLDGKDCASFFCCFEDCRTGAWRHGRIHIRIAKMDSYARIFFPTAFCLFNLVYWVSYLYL

[4] = molecular target: T1, GABA-A receptor; alpha-1/beta-2/gamma-2 (Homo sapiens); assay: Modulatory activity at human GABAA alpha-1-beta-2-gamma-2L receptor expressed in Xenopus laevis oocytes assessed as potentiation of GABA EC5-induced currents at 50 uM by two-electrode voltage clamp assay relative to untreated control; type: cell-based; conditions: Oocyte; method in brief: as §1

| Compound | Activity [1] | other results |
| --- | --- | --- |
| COc1ccc([C@H]2Oc3ccccc3C[C@H]2O)cc1 | < 50% |  |
| CC(=O)O[C@H]1Cc2ccccc2O[C@@H]1c1ccc(O)cc1 | < 50% |  |
| CC(=O)O[C@H]1Cc2ccccc2O[C@H]1c1ccc(O)cc1 | < 50% |  |
| COc1ccc([C@@H]2Oc3cc(O)ccc3C[C@H]2OC(C)=O)cc1 | > 50% | fold change (FC) [4]: 10.5 |
| COc1ccc([C@H]2Oc3ccc(C)cc3C[C@@H]2OC(C)=O)cc1OC | < 50% |  |
| CC(=O)O[C@H]1Cc2ccccc2O[C@@H]1c1ccc2c(c1)OCO2 | > 50% |  |
| CC(=O)O[C@@H]1Cc2ccccc2O[C@H]1c1ccc2c(c1)OCO2 | > 50% |  |
| COc1ccc([C@@H]2Oc3cc(OCc4ccccc4)ccc3C[C@H]2OC(C)=O)cc1OC | < 50% |  |
| COc1ccc([C@@H]2Oc3ccc(OC)cc3C[C@H]2OC(C)=O)cc1 | > 50% | EC50 [3]: 15 µM |
| COc1cc([C@@H]2Oc3ccccc3C[C@H]2OC(C)=O)cc(Br)c1OC | > 50% |  |
| COc1ccc([C@H]2Oc3ccccc3C[C@@H]2OC(C)=O)cc1 | > 50% |  |
| COc1ccc([C@H]2Oc3ccccc3C[C@H]2OC(C)=O)cc1 | < 50% |  |
| COc1ccc([C@H]2Oc3cc(OCc4ccccc4)ccc3C[C@@H]2OC(C)=O)cc1OC | < 50% |  |
| CC(=O)O[C@H]1Cc2ccccc2O[C@@H]1c1ccc(OCc2ccccc2)cc1 | < 50% |  |
| COc1ccc([C@H]2Oc3ccc(OC)cc3C[C@H]2OC(C)=O)cc1 | < 50% |  |

Further lines, with some results ahead:

| Activity [1] | Compound | other results |
| --- | --- | --- |
| < 50% | COc1ccc([C@@H]2Oc3cc(O)ccc3C[C@@H]2OC(C)=O)cc1 |  |
| > 50% | COc1ccc([C@@H]2Oc3cc(O)ccc3C[C@H]2OC(C)=O)cc1OC | fold change (FC) [2]: 12; EC50 [3]: 12.1 µM |
| > 50% | COc1ccc([C@@H]2Oc3ccccc3C[C@H]2OC(C)=O)cc1OC | fold change (FC) [2]: 14.7; EC50 [3]: 6.68 µM |
| > 50% | COc1ccc([C@H]2Oc3ccccc3C[C@@H]2OC(C)=O)cc1OC |  |
| > 50% | COc1ccc([C@@H]2Oc3ccc(C)cc3C[C@H]2OC(C)=O)cc1OC |  |
| < 50% | COc1ccc([C@@H]2Oc3ccccc3C[C@@H]2OC(C)=O)cc1OC |  |
| < 50% | COc1ccc([C@H]2Oc3cc(O)ccc3C[C@@H]2OC(C)=O)cc1OC |  |
| < 50% | COc1ccc([C@@H]2Oc3ccccc3C[C@H]2O)cc1 |  |
| < 50% | CC(=O)O[C@H]1Cc2ccccc2O[C@H]1c1ccc(OCc2ccccc2)cc1 |  |
| 700% | COc1ccc([C@@H]2Oc3ccccc3C[C@H]2OC(C)=O)cc1 | EC50 [3]: 13.7 µM; fold change (FC) [4]: 8.5 |
| < 50% | COc1ccc([C@@H]2Oc3cc(OCc4ccccc4)ccc3C[C@H]2OC(C)=O)cc1 |  |
| < 50% | COc1ccc([C@H]2Oc3cc(OCc4ccccc4)ccc3C[C@H]2OC(C)=O)cc1 |  |
| < 50% | COc1ccc([C@@H]2Oc3ccccc3C[C@@H]2OC(C)=O)cc1 |  |
